Assay results taken from ChEMBL document CHEMBL1782042, “Efficient microwave-assisted synthesis and antitumor activity of novel 4,4'-methylenebis[2-(3-aryl-4,5-dihydro-1H-pyrazol-5-yl)phenols]” (Eur J Med Chem, 2011).

What was measured:
NCI/ADR-RES = assay: Anticancer activity against human NCI/ADR-RES cells after 48 hrs by sulforhodamine B assay; type: functional
Procedure, shortened: (§1)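 NCI 60-cell-line in vitro screen, second stage: five concentration levels (100, 10, 1.0, 0.1 and 0.01 μM) with 48 h continuous drug exposure. Cell growth was estimated by sulforhodamine B protein staining. GI50 is the drug concentration that gives a 50% reduction in net protein increase relative to control cells over the incubation.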

Malme-3M = assay: Anticancer activity against human MALME-3M cells after 48 hrs by sulforhodamine B assay; type: functional; procedure, shortened: as §1
ACHN = assay: Cytotoxicity against human ACHN cells; type: cell-based
Procedure, shortened: (§2)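 NCI 60 human tumour cell line screen, second stage at five concentrations (100, 10, 1.0, 0.1 and 0.01 μM). Continuous drug exposure for 48 h, with cell growth estimated by sulforhodamine B protein staining. GI50 is the drug concentration giving a 50% reduction in net protein increase relative to control cells over the incubation.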

RXF 393 = assay: Cytotoxicity against human RXF393 cells; type: cell-based; procedure, shortened: as §2
HL-60(TB) [1] = assay: Anticancer activity against human HL-60(TB) cells after 48 hrs by sulforhodamine B assay; type: functional; details: HL-60, 48 h; procedure, shortened: as §2
NCI-H226 = assay: Cytotoxicity against human NCI-H226 cells; type: cell-based; procedure, shortened: as §2
CCRF-CEM = assay: Anticancer activity against human CCRF-CEM cells after 48 hrs by sulforhodamine B assay; type: functional; procedure, shortened: as §1
OVCAR-3 = assay: Cytotoxicity against human OVCAR3 cells; type: cell-based; procedure, shortened: as §2
RPMI-8226 [2] = assay: Cytotoxicity against human RPMI8226 cells; type: cell-based; procedure, shortened: as §2
HL-60(TB) [3] = assay: Cytotoxicity against human HL-60(TB) cells; type: cell-based; procedure, shortened: as §2
RPMI-8226 [4] = assay: Anticancer activity against human RPMI8226 cells after 48 hrs by sulforhodamine B assay; type: functional; details: RPMI-8226, 48 h; procedure, shortened: as §1
786-0 = assay: Cytotoxicity against human 786-0 cells; type: cell-based; procedure, shortened: as §2

Oc1ccc(Cc2ccc(O)c(C3CC(c4ccc(Cl)cc4)=NN3)c2)cc1C1CC(c2ccc(Cl)cc2)=NN1 (configuration not stated)
GI50 (NCI/ADR-RES): 2.24 µM | GI50 (Malme-3M): 5.08 µM | LC50 (ACHN): > 100 µM | LC50 (RXF 393): > 100 µM | GI50 (HL-60(TB) [1]): 2.66 µM | LC50 (NCI-H226): > 100 µM | GI50 (CCRF-CEM): 1.94 µM | LC50 (OVCAR-3): > 100 µM | LC50 (RPMI-8226 [2]): > 100 µM | LC50 (HL-60(TB) [3]): > 100 µM | GI50 (RPMI-8226 [4]): 5.09 µM | LC50 (786-0): > 100 µM
